≈ marks a conversion by molar mass, not a printed value. A value given as a limit tells only on which side of the number the result lay.

We go through one compound from ChEMBL document CHEMBL1221298, “InCl3 mediated one-pot multicomponent synthesis, anti-microbial, antioxidant and anticancer evaluation of 3-pyranyl indole derivatives” (Bioorg Med Chem Lett, 2010).

Common to all, as to assay type: functional
Assay [1] has as its system Escherichia coli. Description: microbe, parasite or virus in culture. The conditions noted are these: ATCC 25922, 24 h.
For assay [2], the system named is Bacillus cereus. The assay can be described thus: Antimicrobial activity against Bacillus cereus ATCC 11778 at 100 ug/ml after 24 hrs by paper disk diffusion method. To be noted: ATCC 11778, 24 h, read-out: IZ.
The test system of assay [3] is Escherichia coli. Description: microbe, parasite or virus in culture. To be noted: ATCC 25922, 24 h, read-out: IZ.
Assay [4] in a line: Antioxidant activity assessed as ABTS radical scavenging activity. Summed up: (§1)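 Test samples at 50, 100, 200 and 400 ug/ml were each mixed with 1 ml of freshly prepared ABTS radical cation solution, adjusted to absorbance 0.7–0.9 at 734 nm. Mixtures reacted 2 h in the dark, then absorbance was read at 734 nm against a blank. Scavenging % was taken as the absorbance decrease relative to ABTS solution without test sample.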

Assay [5] can be described thus: Antioxidant activity assessed as ABTS radical scavenging activity at 50 ug/ml. The conditions noted are these: at 50 µg/mL. Summed up:
as §1

Assay [6] relates to Staphylococcus aureus. Description: microbe, parasite or virus in culture. The conditions noted are these: ATCC 9144, 24 h, read-out: IZ.
For assay [7], the system named is Radical scavenging activity. The assay can be described thus: Antioxidant activity assessed as DPPH radical scavenging activity. Summed up: (§2)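 Each test sample was mixed with 1 ml DPPH in methanol, incubated at 37 °C for 30 min, and read spectrophotometrically at 517 nm with a blank reading. Scavenging % was expressed as the absorbance decrease at 517 nm relative to DPPH solution without test sample.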
A general note: The DPPH test is a chemical assay of radical scavenging.

Assay [8] concerns Staphylococcus aureus. The assay can be described thus: microbe, parasite or virus in culture. To be noted: ATCC 9144, 24 h.
The next assay concerns MCF7. Description: Cytotoxicity against human MCF7 cells after 24 hrs by MTT assay. The conditions noted are these: MCF7, 24 h. Summed up: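 Exponentially growing cells plated at 10⁴ cells/well and allowed to attach, then exposed to test compounds or doxorubicin (dissolved in 0.1% DMSO, diluted in medium; range 1–100) for 24 h; controls received medium with 0.1% DMSO. MTT (1 mg/ml) added for 4 h at 37 °C, formazan dissolved in DMSO, absorbance read at 540 nm; % cytotoxicity calculated from blank-corrected absorbances versus control.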
On the technique in general: Tetrazolium dyes change colour on reduction, which living cells bring about.

The subject of assay [9] is Bacillus cereus. The assay can be described thus: microbe, parasite or virus in culture. To be noted: ATCC 11778, 24 h.
Assay [10] deals with Radical scavenging activity. Description: Antioxidant activity assessed as DPPH radical scavenging activity at 200 ug/ml. The conditions noted are these: at 200 µg/mL. Summed up:
as §2

Assay [11] has as its system Radical scavenging activity. The assay can be described thus: Antioxidant activity assessed as DPPH radical scavenging activity at 400 ug/ml. To be noted: at 400 µg/mL. An outline of the steps: as §2
Assay [12] is described as follows: Antioxidant activity assessed as ABTS radical scavenging activity at 400 ug/ml. The conditions noted are these: at 400 µg/mL. Summed up: as §1
Assay [13] concerns Radical scavenging activity. The assay can be described thus: Antioxidant activity assessed as DPPH radical scavenging activity at 50 ug/ml. The conditions noted are these: at 50 µg/mL. An outline of the steps: as §2
Assay [14] concerns Klebsiella pneumoniae. The assay can be described thus: microbe, parasite or virus in culture. The conditions noted are these: ATCC 11298, 24 h.
Assay [15] can be described thus: Antioxidant activity assessed as ABTS radical scavenging activity at 200 ug/ml. The conditions noted are these: at 200 µg/mL. An outline of the steps: as §1
The subject of assay [16] is Klebsiella pneumoniae. Description: microbe, parasite or virus in culture. The conditions noted are these: ATCC 11298, 24 h, read-out: IZ.
Assay [17] in a line: Antioxidant activity assessed as ABTS radical scavenging activity at 100 ug/ml. To be noted: at 100 µg/mL. Summed up: as §1
Assay [18] relates to Radical scavenging activity. The assay can be described thus: Antioxidant activity assessed as DPPH radical scavenging activity at 100 ug/ml. The conditions noted are these: at 100 µg/mL. Summed up: as §2

By IC50 is commonly meant the point on the concentration scale where inhibition reaches its midpoint. What is called GI50 is the concentration that inhibits growth by half. A high value points to less potent growth inhibition. What is called TGI is the concentration at which net growth stops. High values mean lower sensitivity of the cells, low ones greater sensitivity of the cells. Turning to `N#CC1=C(N)OC(c2c[nH]c3ccccc23)=C(C#N)C1c1cccc2ccccc12` (stereo unspecified), the MIC stood at 28 µg/mL (≈ 72.1 µM) in the assay on Escherichia coli [1], 28.6 µg/mL (≈ 73.6 µM) in the assay with Staphylococcus aureus [8], 26.2 µg/mL (≈ 67.5 µM) against Bacillus cereus [9] and 33.2 µg/mL (≈ 85.5 µM) in the assay with Klebsiella pneumoniae [14]. The zone of inhibition at 100 µg/mL amounted to 16 mm with Bacillus cereus [2], 16 mm in the assay with Escherichia coli [3], 15 mm with Staphylococcus aureus [6] and 15 mm with Klebsiella pneumoniae [16]. For the same compound, the IC50 was more than 1000 µg/mL in assay [4] and 1599.62 µg/mL (≈ 4120 µM) in assay [7]. Besides, the Activity was determined as 4.7% in assay [5]; 22.8% in assay [10]; 26.4% in [11]; 10.4% in [12]; 18.8% in [13]; 7.7% in [15]. Besides, the Activity was determined as 6.8% in assay [17] and 21.8% in assay [18]. Moreover, in the assay on MCF7, the GI50 worked out at 18.2 µM. This compound also came in with an LC50 (concentration killing 50% of cells) in the assay on MCF7 of 80.2 µM. This compound had a TGI in the assay with MCF7 of 33.9 µM.
